Molecules are shown by their SMILES.

Test [1] deals with E. coli strains with A2503C, A2059G or A2059C in the 23S rRNA. Description: MIC against erythromycin-resistant strains with 23S rRNA mutations. In kind it is cell-based, Escherichia coli. As to conditions: Table S2 (not available). The method, boiled down:
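Broth microdilution in Müller-Hinton broth with E. coli grown at 37°C. Test compounds started at 128 μM and were serially two-fold diluted, then halved again on adding bacteria to 2.5 × 10^4 CFU/well. Plates sealed and incubated overnight at 37°C. MIC taken as the lowest concentration preventing visible growth.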

Test [2] addresses E. coli ribosomes on H-ns-PPP mRNA (Escherichia coli, UniProt P60723). Description: Toeprinting assay in fully reconstituted in vitro translation system. Format: biochemical. As to conditions: 1-100 μM peptide, 100 μM thiostrepton; 15 min 37°C.

For the compound `CC[C@H]1OC(=O)[C@H](C)[C@@H](O[C@H]2C[C@@](C)(OC)[C@@H](O)[C@H](C)O2)[C@H](C)[C@@H](O[C@@H]2O[C@H](C)C[C@H](N(C)C)[C@H]2O)[C@](C)(O)C[C@@H](C)C(=O)[C@H](C)[C@@H](O)[C@]1(C)O` [erythromycin], in test [1], the “Change in MIC with 23S rRNA mutations versus wildtype (in words)” value is reported as “increased MIC”.
On to `C=C(NC(=O)C(=C)NC(=O)c1csc(C2=N[C@@H]3c4csc(n4)[C@H]4NC(=O)c5csc(n5)[C@H]([C@](C)(O)[C@@H](C)O)NC(=O)[C@H]5CSC(=N5)/C(=C/C)NC(=O)[C@H]([C@@H](C)O)NC(=O)c5csc(n5)[C@]3(CC2)NC(=O)[C@H](C)NC(=O)C(=C)NC(=O)[C@H](C)NC(=O)[C@H]([C@@H](C)CC)N[C@@H]2C=Cc3c([C@H](C)O)cc(nc3[C@H]2O)C(=O)O[C@@H]4C)n1)C(N)=O` [thiostrepton], for which the “Toeprint result (in words)” value in test [2] is “ribosomes can initiate at the AUG start codon but cannot translate further”.

For the origin of these results see paper PMC6219704 (Cell chemical biology, 2018).
